Here are results for five compounds from ChEMBL document CHEMBL1146375, “Synthetic studies on novel benzimidazolopeptides with antimicrobial, cytotoxic and anthelmintic potential” (2007).

Values after ≈ are worked out from the molar mass of the structure shown.

The test system of assay [1] is Staphylococcus aureus. Nature of the assay: Antibacterial activity against Staphylococcus aureus NCIM 2079 after 18 hrs by tube dilution method. It is filed as functional. To be noted: NCIM 2079, 18 h. The gist of the method:
(§1)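 Tube dilution MIC. Stock diluted in sterile broth to seven concentrations from 200 to 3.1 […]. Each tube inoculated with one loopful of test bacterium and incubated 18 h at 37 °C. MIC read from presence or absence of growth.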

Assay [2] is described as follows: Anthelmintic activity against Megascoplex konkanensis ICARBC 211 assessed as mean death time. The class given is functional. The gist of the method:
(§2)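 Earthworms exposed to test suspensions at 2 mg mL^-1 (0.2% w/v), made by triturating compound with Tween 80 (0.5%) and distilled water, then mechanically stirred 30 min. Mebendazole suspension prepared alike as reference. Paralysis and death times recorded; death confirmed by no movement in 50 °C water. Means from triplicate sets.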

The subject of assay [3] is Trichophyton benhamiae. Description: Antifungal activity against Trichophyton mentagrophytes MUCC 665 after 48 hrs by tube dilution method. It is filed as functional, Arthroderma benhamiae. The gist of the method:
(§3)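 Tube dilution MIC as for bacteria (seven concentrations, 200–3.1 […]), with DMSO in place of DMF. Tubes inoculated with fungal culture and incubated 48 h at 37 °C. MIC read from presence or absence of growth.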

Assay [4] has as its system Bacillus subtilis. Nature of the assay: Antibacterial activity against Bacillus subtilis NCIM 2063 after 18 hrs by disc diffusion method. It is filed as functional. An outline of the steps: (§4)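 Modified Kirby-Bauer disc diffusion. Plates inoculated with spore suspension (about 6 × 10⁴ spores mL^-1). Sterile 6 mm paper discs carried test samples at 10 mg mL^-1; ciprofloxacin disc as reference, DMF disc as negative control. Plates held 18 h at 37 °C. Inhibition zone diameters (mm) averaged over triplicate sets.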
On the technique in general: A growth-free zone around the sample is the usual read-out of agar diffusion tests.

Assay [5] concerns Staphylococcus aureus. Nature of the assay: Antibacterial activity against Staphylococcus aureus NCIM 2079 after 18 hrs by disc diffusion method. The class given is functional. An outline of the steps: as §4
The test system of assay [6] is Eudrilus. Description: Anthelmintic activity against Eudrilus sp. assessed as mean paralyzing time. The class given is functional. An outline of the steps: as §2
Assay [7] has as its system Candida albicans. Nature of the assay: Antifungal activity against Candida albicans MUCC 29 after 48 hrs by tube dilution method. The class given is functional. The gist of the method: as §3
The test system of assay [8] is Microsporum audouinii. Description: Antifungal activity against Microsporum audouinii MUCC 545 after 48 hrs by tube dilution method. It is filed as functional. An outline of the steps: as §3
Another assay concerns Aspergillus niger. Description: Antifungal activity against Aspergillus niger MUCC 177 after 48 hrs by disc diffusion method. It is filed as functional. The gist of the method:
(§5)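 Agar well diffusion on plates inoculated with spore suspension in normal saline from cultures on Sabouraud's broth. Wells punched and loaded with test samples or griseofulvin at 10 mg mL^-1, with DMSO as negative control. Incubated 48 h at 37 °C.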

Assay [9] concerns Pseudomonas aeruginosa. Nature of the assay: Antibacterial activity against Pseudomonas aeruginosa NCIM 2034 after 18 hrs by tube dilution method. It is filed as functional. To be noted: NCIM 2034, 18 h. An outline of the steps: as §1
Assay [10] has as its system Escherichia coli. Description: Antibacterial activity against Escherichia coli NCIM 2065 after 18 hrs by disc diffusion method. The class given is functional. An outline of the steps: as §4
The subject of assay [11] is Candida albicans. Description: Antifungal activity against Candida albicans MUCC 29 after 48 hrs by disc diffusion method. The class given is functional. The gist of the method: as §5
In assay [12] the test system is Pontoscolex corethrurus. Description: Anthelmintic activity against Pontoscolex corethrurus ICARBC 408 assessed as mean paralyzing time. The class given is functional. The gist of the method: as §2
A short description of assay [13]: Anthelmintic activity against Megascoplex konkanensis ICARBC 211 assessed as mean paralyzing time. It is filed as functional. An outline of the steps:
as §2

Assay [14] deals with Pontoscolex corethrurus. Nature of the assay: Anthelmintic activity against Pontoscolex corethrurus ICARBC 408 assessed as mean death time. It is filed as functional. The gist of the method:
(§6)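 Earthworms exposed to test suspensions at 2 mg mL−1, prepared by triturating compound with Tween 80 (0.5%) and distilled water, stirring 30 min, then diluting to 0.2% w/v. Mebendazole suspension was made the same way. Death was confirmed by moving worms into 50 °C warm water and looking for movement. Mean death time (min) taken from triplicate sets.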

In assay [15] the test system is Escherichia coli. Nature of the assay: Antibacterial activity against Escherichia coli NCIM 2065 after 18 hrs by tube dilution method. The class given is functional. To be noted: NCIM 2065, 18 h.
Assay [16] has as its system Eudrilus. Description: Anthelmintic activity against Eudrilus sp. assessed as mean death time. The class given is functional. The gist of the method:
as §6

The test system of assay [17] is Microsporum audouinii. Nature of the assay: Antifungal activity against Microsporum audouinii MUCC 545 after 48 hrs by disc diffusion method. It is filed as functional. An outline of the steps:
as §5

Assay [18] deals with Trichophyton benhamiae. Description: Antifungal activity against Trichophyton mentagrophytes MUCC 665 after 48 hrs by disc diffusion method. The class given is functional, Arthroderma benhamiae. The gist of the method:
as §5

The test system of assay [19] is Pseudomonas aeruginosa. Description: Antibacterial activity against Pseudomonas aeruginosa NCIM 2034 after 18 hrs by disc diffusion method. It is filed as functional. The gist of the method: as §4
The test system of assay [20] is Bacillus subtilis. Description: Antibacterial activity against Bacillus subtilis NCIM 2063 after 18 hrs by tube dilution method. The class given is functional. To be noted: NCIM 2063, 18 h. An outline of the steps:
as §1

Broadly, the MIC is the smallest concentration in the dilution series that meets the test's criterion for growth inhibition. Regarding `Cc1cc2nc(-c3ccc(C(=O)N[C@@H](CCCNC(=N)N[N+](=O)[O-])C(=O)O)cc3)[nH]c2cc1C`, the MIC was determined as 25 µg/mL (≈ 53.5 µM) in the assay with Staphylococcus aureus [1]; 12.5 µg/mL (≈ 26.7 µM) against Trichophyton benhamiae [3]; 12.5 µg/mL (≈ 26.7 µM) in the assay on Candida albicans [7]; 12.5 µg/mL (≈ 26.7 µM) against Microsporum audouinii [8]; 6 µg/mL (≈ 12.8 µM) against Pseudomonas aeruginosa [9]; 12.5 µg/mL (≈ 26.7 µM) in the assay with Escherichia coli [15]. The compound also yielded an MIC against Bacillus subtilis [20] of 12.5 µg/mL (≈ 26.7 µM). The TIME in [2] came to 0.438 h; in assay [13], 0.302 h. Also, the “inhibition zone (IZ)” value was 15 mm in the assay on Bacillus subtilis [4]; 11 mm in the assay with Staphylococcus aureus [5]; 16 mm with Aspergillus niger; 19 mm in the assay with Escherichia coli [10]; 17 mm with Candida albicans [11]; 10 mm with Microsporum audouinii [17]. Moreover, the figures for the “inhibition zone (IZ)” value in the assay on Trichophyton benhamiae [18] and with Pseudomonas aeruginosa [19] were 14 mm and 25 mm, respectively. Besides, the Time in the assay with Eudrilus [6] is recorded as 18.38 min; with Pontoscolex corethrurus [12], 21.51 min; with Pontoscolex corethrurus [14] it was 34.96 min; in the assay with Eudrilus [16], 38.12 min.
For the compound `Cc1cc2nc(-c3ccc(O)c(C(=O)N[C@@H](Cc4c[nH]c5ccccc45)C(=O)N[C@@H](C)C(=O)N[C@@H](Cc4ccc(O)cc4)C(=O)O)c3)[nH]c2cc1C`, the MIC in the assay on Staphylococcus aureus [1] came out at 12.5 µg/mL (≈ 17.8 µM); against Trichophyton benhamiae [3] it was 6 µg/mL (≈ 8.54 µM); in the assay with Candida albicans [7], 6 µg/mL (≈ 8.54 µM); against Microsporum audouinii [8] it was 12.5 µg/mL (≈ 17.8 µM); with Pseudomonas aeruginosa [9], 6 µg/mL (≈ 8.54 µM); with Escherichia coli [15], 12.5 µg/mL (≈ 17.8 µM). This compound registered a minimum inhibitory concentration (MIC) against Bacillus subtilis [20] of 12.5 µg/mL (≈ 17.8 µM). In addition, the TIME in assay [2] came out at 0.377 h; in assay [13], 0.224 h. In addition, the “inhibition zone (IZ)” value in the assay on Bacillus subtilis [4] worked out at 16 mm; with Staphylococcus aureus [5], 11 mm; with Aspergillus niger, 17 mm; in the assay with Escherichia coli [10], 18 mm; with Candida albicans [11], 18 mm; with Microsporum audouinii [17] it was 12 mm. Besides, the “inhibition zone (IZ)” value in the assay with Trichophyton benhamiae [18] amounted to 15 mm; with Pseudomonas aeruginosa [19], 22 mm. Moreover, the Time was 13.25 min with Eudrilus [6], 17.02 min in the assay on Pontoscolex corethrurus [12], 29.19 min in the assay on Pontoscolex corethrurus [14] and 23.98 min with Eudrilus [16].
On to `O=C(O)c1cn(C2CC2)c2cc(N3CCNCC3)c(F)cc2c1=O` [CIPROFLOXACIN], for which the MIC stood at 12.5 µg/mL (≈ 37.7 µM) in the assay on Staphylococcus aureus [1], 6 µg/mL (≈ 18.1 µM) against Pseudomonas aeruginosa [9], 12.5 µg/mL (≈ 37.7 µM) in the assay with Escherichia coli [15] and 6 µg/mL (≈ 18.1 µM) in the assay on Bacillus subtilis [20]. The “inhibition zone (IZ)” value with Bacillus subtilis [4] stood at 20 mm; with Staphylococcus aureus [5], 20 mm; in the assay with Pseudomonas aeruginosa [19], 25 mm.
`COC(=O)Nc1nc2cc(C(=O)c3ccccc3)ccc2[nH]1` [MEBENDAZOLE]: the TIME in [2] was 0.382 h; in assay [13] it was 0.231 h. Also, the Time in the assay with Eudrilus [6] is 13.54 min; in the assay with Pontoscolex corethrurus [12], 17.85 min; with Pontoscolex corethrurus [14], 29.64 min; with Eudrilus [16], 24.05 min.
Turning to `COC1=CC(=O)C[C@@H](C)[C@]12Oc1c(Cl)c(OC)cc(OC)c1C2=O` [GRISEOFULVIN], the MIC in the assay with Trichophyton benhamiae [3], against Candida albicans [7] and against Microsporum audouinii [8] was 6 µg/mL (≈ 17 µM) in each case. Moreover, the “inhibition zone (IZ)” value was 18 mm in the assay on Aspergillus niger, 20 mm with Candida albicans [11], 17 mm with Microsporum audouinii [17] and 20 mm in the assay with Trichophyton benhamiae [18].
